Data as given in the M2OR odorant receptor database.
Positions count from the first letter of the chain named.

Assays:
Settings in all cases: stereoisomer not certain
O5AP2 A105T = tested on: T1, O5AP2 A105T
T1 sequence (whole entry): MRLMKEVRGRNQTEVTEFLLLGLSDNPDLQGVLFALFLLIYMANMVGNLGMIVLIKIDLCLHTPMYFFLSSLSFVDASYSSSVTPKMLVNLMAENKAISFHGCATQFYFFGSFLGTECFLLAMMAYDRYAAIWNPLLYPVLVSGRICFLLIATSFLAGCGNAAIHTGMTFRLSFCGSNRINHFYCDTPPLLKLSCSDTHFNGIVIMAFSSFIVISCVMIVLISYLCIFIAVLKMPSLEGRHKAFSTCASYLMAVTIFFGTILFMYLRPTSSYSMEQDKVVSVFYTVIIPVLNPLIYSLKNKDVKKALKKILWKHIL
Method in brief: (§1)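 Each receptor–molecule pair is labelled responsive or non-responsive (inactive) according to whether the original authors judged the measured signal statistically different from baseline. The data were taken from the main text and supplementary material of published papers and checked for typos and inconsistencies. Assay methods differed by source, with transient luciferase assays in mammalian cell lines being common.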

O5AU1 = tested on: T2, O5AU1
T2 sequence (whole entry): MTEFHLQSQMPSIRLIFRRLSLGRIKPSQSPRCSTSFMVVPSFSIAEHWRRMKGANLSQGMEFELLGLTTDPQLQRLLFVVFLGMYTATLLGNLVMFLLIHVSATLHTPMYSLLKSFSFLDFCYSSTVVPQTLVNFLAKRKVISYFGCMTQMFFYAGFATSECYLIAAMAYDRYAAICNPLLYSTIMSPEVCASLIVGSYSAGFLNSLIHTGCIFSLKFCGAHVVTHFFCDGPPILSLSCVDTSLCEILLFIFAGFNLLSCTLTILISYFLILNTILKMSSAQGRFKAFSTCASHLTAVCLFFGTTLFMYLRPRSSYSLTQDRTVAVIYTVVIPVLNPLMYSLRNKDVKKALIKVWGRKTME
Method in brief: as §1

O5H14 = tested on: T3, O5H14
T3 sequence (whole entry): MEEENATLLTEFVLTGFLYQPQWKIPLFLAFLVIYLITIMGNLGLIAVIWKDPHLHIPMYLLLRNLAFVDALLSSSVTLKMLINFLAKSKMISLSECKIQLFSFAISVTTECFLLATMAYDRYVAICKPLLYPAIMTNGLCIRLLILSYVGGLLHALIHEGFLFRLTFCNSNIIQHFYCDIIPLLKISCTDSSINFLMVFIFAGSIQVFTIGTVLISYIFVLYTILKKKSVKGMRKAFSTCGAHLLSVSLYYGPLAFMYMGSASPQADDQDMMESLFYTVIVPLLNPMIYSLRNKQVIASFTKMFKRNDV
Method in brief: as §1

O5H15 V108I S148T T167S = tested on: T4, O5H15 V108I S148T T167S
T4 sequence (whole entry): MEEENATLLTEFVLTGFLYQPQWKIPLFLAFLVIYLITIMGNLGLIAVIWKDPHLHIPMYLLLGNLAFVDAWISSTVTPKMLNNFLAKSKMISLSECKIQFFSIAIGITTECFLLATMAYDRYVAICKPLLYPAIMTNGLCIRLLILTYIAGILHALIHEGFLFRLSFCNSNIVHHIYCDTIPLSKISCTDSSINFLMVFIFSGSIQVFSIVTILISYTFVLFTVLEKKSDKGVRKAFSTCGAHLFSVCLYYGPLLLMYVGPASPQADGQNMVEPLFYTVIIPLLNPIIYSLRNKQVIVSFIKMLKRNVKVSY
Method in brief: as §1

O6C65 T222A = tested on: T5, O6C65 T222A
T5 sequence (whole entry): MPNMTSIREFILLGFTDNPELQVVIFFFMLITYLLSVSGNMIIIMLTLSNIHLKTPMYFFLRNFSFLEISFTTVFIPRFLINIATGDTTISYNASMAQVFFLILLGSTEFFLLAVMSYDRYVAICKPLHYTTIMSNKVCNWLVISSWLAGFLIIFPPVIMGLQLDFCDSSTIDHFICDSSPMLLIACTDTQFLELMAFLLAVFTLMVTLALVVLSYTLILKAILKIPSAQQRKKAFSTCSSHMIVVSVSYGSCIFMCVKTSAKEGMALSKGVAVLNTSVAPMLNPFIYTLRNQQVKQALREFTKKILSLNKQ
Method in brief: as §1

O6C70 L181P = tested on: T6, O6C70 L181P
T6 sequence (whole entry): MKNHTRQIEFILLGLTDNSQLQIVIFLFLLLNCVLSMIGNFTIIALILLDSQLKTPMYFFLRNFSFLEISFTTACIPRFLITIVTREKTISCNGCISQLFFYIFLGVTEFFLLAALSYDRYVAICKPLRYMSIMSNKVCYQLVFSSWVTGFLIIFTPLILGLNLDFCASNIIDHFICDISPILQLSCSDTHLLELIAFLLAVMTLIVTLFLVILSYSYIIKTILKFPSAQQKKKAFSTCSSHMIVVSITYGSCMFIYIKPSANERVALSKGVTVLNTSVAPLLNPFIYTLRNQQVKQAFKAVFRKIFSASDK
Method in brief: as §1

O7E24 S193F P242S = tested on: T7, O7E24 S193F P242S
T7 sequence (whole entry): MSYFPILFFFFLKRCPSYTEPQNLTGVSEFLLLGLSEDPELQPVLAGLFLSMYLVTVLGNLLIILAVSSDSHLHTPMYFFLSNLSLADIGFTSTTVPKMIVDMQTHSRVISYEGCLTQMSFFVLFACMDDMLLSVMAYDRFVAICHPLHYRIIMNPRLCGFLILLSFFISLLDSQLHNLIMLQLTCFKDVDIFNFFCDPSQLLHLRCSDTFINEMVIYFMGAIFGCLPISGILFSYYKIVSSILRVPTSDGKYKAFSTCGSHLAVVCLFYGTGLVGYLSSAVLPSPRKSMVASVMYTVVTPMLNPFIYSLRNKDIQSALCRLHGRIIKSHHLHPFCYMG
Method in brief: as §1

O7E24 = tested on: T8, O7E24
T8 sequence (whole entry): T7 sequence (whole entry) with F193S
Method in brief: as §1

OR10A2 (Homo sapiens) = biological target: T9, OR10A2 (Homo sapiens) (UniProt Q9H208)
T9 sequence (whole entry): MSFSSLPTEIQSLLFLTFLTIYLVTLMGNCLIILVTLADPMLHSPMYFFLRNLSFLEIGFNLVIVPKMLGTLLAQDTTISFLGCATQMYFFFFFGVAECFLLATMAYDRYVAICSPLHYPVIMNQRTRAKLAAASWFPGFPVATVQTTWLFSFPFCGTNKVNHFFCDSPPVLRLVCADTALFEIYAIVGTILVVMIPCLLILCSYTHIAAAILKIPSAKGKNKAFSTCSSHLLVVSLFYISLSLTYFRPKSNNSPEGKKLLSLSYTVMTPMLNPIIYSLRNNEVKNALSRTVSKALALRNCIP
Method in brief: as §1

OR10A3 (Homo sapiens) = biological target: T10, OR10A3 (Homo sapiens) (UniProt P58181)
T10 sequence (whole entry): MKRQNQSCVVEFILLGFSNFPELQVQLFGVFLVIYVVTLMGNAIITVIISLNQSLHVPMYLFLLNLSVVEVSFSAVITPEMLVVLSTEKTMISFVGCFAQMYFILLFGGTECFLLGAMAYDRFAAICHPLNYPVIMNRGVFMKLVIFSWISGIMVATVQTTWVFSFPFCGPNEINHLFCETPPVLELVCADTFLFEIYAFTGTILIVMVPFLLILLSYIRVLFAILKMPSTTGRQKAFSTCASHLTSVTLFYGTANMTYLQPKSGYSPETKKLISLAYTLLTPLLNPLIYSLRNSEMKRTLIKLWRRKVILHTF
Method in brief: as §1

OR10A4 (Homo sapiens) = biological target: T11, OR10A4 (Homo sapiens) (UniProt Q9H209)
T11 sequence (whole entry): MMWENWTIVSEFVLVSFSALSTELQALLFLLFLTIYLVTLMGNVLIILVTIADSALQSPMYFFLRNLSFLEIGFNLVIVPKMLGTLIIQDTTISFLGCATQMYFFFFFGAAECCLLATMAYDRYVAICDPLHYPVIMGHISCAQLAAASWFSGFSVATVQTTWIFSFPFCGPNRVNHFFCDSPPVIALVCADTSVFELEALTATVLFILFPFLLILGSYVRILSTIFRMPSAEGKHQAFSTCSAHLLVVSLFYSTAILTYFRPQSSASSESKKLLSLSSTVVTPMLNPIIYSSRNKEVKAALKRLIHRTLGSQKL
Method in brief: as §1

OR10A5 (Homo sapiens) = biological target: T12, OR10A5 (Homo sapiens) (UniProt Q9H207)
T12 sequence (whole entry): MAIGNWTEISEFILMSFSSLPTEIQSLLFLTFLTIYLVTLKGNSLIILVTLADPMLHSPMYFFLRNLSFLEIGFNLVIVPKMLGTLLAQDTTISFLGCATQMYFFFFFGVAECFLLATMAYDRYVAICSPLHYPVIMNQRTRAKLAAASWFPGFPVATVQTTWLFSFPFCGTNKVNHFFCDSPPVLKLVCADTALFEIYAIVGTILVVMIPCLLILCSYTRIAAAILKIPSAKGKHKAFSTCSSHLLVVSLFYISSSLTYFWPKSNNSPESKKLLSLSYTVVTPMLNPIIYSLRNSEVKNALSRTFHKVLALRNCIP
Method in brief: as §1

OR10A6 (Homo sapiens) = biological target: T13, OR10A6 (Homo sapiens) (UniProt Q8NH74)
T13 sequence (whole entry): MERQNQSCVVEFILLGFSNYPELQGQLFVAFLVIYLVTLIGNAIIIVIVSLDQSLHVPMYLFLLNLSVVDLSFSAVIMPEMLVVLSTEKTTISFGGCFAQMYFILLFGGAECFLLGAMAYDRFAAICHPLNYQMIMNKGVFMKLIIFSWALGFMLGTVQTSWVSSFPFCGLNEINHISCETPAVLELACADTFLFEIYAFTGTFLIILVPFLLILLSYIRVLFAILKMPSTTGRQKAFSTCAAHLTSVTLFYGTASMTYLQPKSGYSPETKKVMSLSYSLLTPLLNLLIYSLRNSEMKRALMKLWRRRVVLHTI
Method in brief: as §1

OR10A7 (Homo sapiens) = biological target: T14, OR10A7 (Homo sapiens) (UniProt Q8NGE5)
T14 sequence (whole entry): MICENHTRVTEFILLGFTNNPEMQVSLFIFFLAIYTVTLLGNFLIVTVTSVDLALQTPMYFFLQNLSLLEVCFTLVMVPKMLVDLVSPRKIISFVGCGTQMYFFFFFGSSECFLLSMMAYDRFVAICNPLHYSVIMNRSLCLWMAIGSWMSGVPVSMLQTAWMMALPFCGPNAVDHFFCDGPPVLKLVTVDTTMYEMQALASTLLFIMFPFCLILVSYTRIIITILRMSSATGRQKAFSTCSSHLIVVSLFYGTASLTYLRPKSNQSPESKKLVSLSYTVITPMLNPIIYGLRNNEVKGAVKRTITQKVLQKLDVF
Method in brief: as §1

OR10AD1 (Homo sapiens) = biological target: T15, OR10AD1 (Homo sapiens) (UniProt Q8NGE0)
T15 sequence (whole entry): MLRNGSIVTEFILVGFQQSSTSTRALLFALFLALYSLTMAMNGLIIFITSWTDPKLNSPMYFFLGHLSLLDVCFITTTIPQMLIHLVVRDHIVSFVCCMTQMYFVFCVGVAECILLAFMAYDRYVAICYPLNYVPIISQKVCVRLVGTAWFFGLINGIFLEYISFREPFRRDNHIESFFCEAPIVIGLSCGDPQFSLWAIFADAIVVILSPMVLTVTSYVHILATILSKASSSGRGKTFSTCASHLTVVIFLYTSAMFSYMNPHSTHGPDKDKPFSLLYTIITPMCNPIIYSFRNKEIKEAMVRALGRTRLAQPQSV
Method in brief: as §1

OR10AG1 (Homo sapiens) = biological target: T16, OR10AG1 (Homo sapiens) (UniProt Q8NH19)
T16 sequence (whole entry): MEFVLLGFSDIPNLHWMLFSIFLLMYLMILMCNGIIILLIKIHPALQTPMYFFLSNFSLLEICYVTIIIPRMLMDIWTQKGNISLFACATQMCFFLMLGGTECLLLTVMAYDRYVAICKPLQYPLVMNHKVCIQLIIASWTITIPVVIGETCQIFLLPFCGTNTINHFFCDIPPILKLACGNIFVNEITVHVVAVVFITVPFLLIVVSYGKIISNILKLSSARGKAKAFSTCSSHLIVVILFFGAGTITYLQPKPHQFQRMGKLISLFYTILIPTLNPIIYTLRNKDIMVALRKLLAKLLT
Method in brief: as §1

OR10C1 (Homo sapiens) = biological target: T17, OR10C1 (Homo sapiens) (UniProt Q96KK4)
T17 sequence (whole entry): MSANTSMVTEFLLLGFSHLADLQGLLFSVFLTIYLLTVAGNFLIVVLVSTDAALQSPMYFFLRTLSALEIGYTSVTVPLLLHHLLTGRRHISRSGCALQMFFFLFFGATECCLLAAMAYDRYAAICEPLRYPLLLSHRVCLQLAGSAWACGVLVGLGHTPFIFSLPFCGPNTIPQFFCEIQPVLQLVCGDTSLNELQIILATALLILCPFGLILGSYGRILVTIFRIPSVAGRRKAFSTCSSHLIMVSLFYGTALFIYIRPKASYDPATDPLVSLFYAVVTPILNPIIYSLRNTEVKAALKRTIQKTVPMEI
Method in brief: as §1

OR10D3 (Homo sapiens) = biological target: T18, OR10D3 (Homo sapiens) (UniProt Q8NH80)
T18 sequence (whole entry): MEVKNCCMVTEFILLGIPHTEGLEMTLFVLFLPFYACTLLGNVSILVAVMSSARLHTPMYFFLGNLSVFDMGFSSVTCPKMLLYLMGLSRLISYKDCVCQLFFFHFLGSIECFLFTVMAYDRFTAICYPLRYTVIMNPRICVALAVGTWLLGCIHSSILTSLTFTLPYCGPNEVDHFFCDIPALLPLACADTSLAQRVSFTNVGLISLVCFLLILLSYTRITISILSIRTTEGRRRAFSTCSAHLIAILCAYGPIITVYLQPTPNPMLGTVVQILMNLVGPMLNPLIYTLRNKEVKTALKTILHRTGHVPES
Method in brief: as §1

Measured: odorant receptor agonist call;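 note: active if original authors judged signal statistically different from baseline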

CCCC(S)CCOC(C)=O (stereo not drawn)
inactive: all assays above
